Assay: Toxicity liver stage against HepG2, at 10uM
Type: cell-based
Set-up: test concentration 10 uM, cell line HepG2-A16-CD81EGFP
Details: human, HepG2-A16-CD81EGFP cells; read-out: INHIBITION
Method in brief: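 Uninfected HepG2-A16-CD81EGFP cells, 3 × 10^3 per well, 1536-well, plated on prespotted compound at 10 μM final, parasite-free screening media added to match infected plates; puromycin 10 μM positive, DMSO 0.5% negative; run in parallel with 48 h PbLuc assay at 37 °C, 5% CO2; viability by CellTiter-Glo luminescence, normalized to controls.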

Compound | cytotoxicity at 10 µM [%]
CC[C@H]1CN(S(=O)(=O)c2ccc(OC)cc2)CC[C@H]1CC(=O)O | 7.28
COc1ccc(OC)c(Sc2ncccc2C(=O)NCC2CC2)c1 | 20.7
CC(C)(Oc1ccc(C(N)=O)cc1)C(=O)N(CCC#N)C1CC1 | 1.58
COCCc1noc(C2CCN(S(=O)(=O)c3cccs3)CC2)n1 | 7.51
Cn1cnnc1S(=O)(=O)C1CCN(C(=O)c2ccsc2)CC1 | 6.81
CCCN1CCC2(C1)c1ccccc1S(=O)(=O)N2Cc1ccc(F)cc1 (stereo not given) | 18.3
O=C(O)c1cc(-c2ccn(CC3CC3)n2)n2ccccc12 | 13.2
Cc1cc(C(=O)N2CC[C@@H]3CO[C@@H](CN4CCCC4)[C@@H]3C2)no1 | 7.61
CC(C)NC(=O)C1Cc2nc(-c3ccsc3)sc2N1CC1CC1 (stereo not given) | 6.61
O=C(c1ccc[nH]1)N1CCN(Cc2ccncc2)c2ncccc2C1 | 10.1
O=C(c1cnccn1)N1CCC2(CCN(Cc3ccsc3)C2)CC1 | -3.33
CN1CCN(C(=O)[C@@H]2C[C@@H]3CCN(c4cccc(F)c4)C[C@H]3O2)CC1 | -6.22
O=C(c1ccncc1)N1CCN2C[C@H](Oc3cncnc3)C[C@H]2C1 | 8.7
Nc1nnnn1NCc1cccc2ccccc12 | 10.4
CC1(c2nccs2)CCN(C(=O)CCN2CCOCC2)CC1 | 2.97
COCC(=O)N1CCCC(C)(c2nncn2C)C1 (stereo not given) | 4.08
CNC(=O)CCc1cc(C)nc(C2CCN(CC(=O)N(C)C)CC2)c1 | 2.9
Nc1nc2nc(C3CCN(C(=O)c4cscn4)C3)ccc2s1 (stereo not given) | -5.72
CNc1cc(CNC(=O)c2ccccc2OC)nc(-c2ccncc2)n1 | -13.7
CC1CCCCN1c1nc2c(c(=O)[nH]1)CCN(Cc1ccccc1O)C2 (stereo not given) | -1.97
CNc1cncc(C2CCCN2C(=O)Cn2c(=O)oc3ccccc32)n1 (stereo not given) | -6.14
CC(C)NC(=O)CN(C)C(=O)c1c(Br)c2ccccc2n1C | 4.61
CCN(CC(=O)NC(C)(C)C)Cc1cccc2c1OCCO2 | -18.7
CN(C)CC1CCCCN1C(=O)c1ccc(N2CCOCC2)cc1 (stereo not given) | -0.0679
CCC(C)CS(=O)(=O)NCCc1csc(N2CCCC2)n1 (stereo not given) | 1.28
CCOc1ccc(Cl)c(C(=O)N2CCCC(N3CCCC3)C2)n1 (stereo not given) | 8.29
CN(C)c1ccc(C(=O)N2CCCC2c2cnn(C)c2)nn1 (stereo not given) | -10.3

Compound | cytotoxicity at 10 µM [%]
CC(C)c1nc(S(=O)(=O)N(C)c2cc(F)ccc2F)c[nH]1 | 13.9
Cc1noc(C)c1CCCNC(=O)Nc1ccc2c(c1)COC2 | 3.27
CCCc1nnc(N2CCC(N3CCCCCC3)CC2)o1 | -15.3
COc1cc(N2CCN(Cc3ccsc3)C(CCO)C2)nc(N)n1 (stereo not given) | 2.45
Cc1ccc(-c2ncc(C(=O)N3CCN4CCCCC4C3)c(O)n2)cc1 (stereo not given) | -7.82
COCCn1cnnc1CN(C)c1nc(N)nc2c1CCCC2 | -6.98
CCN(CC)CCN(C)c1nc(-c2ccc(Cl)cc2)nc2c1CNC2 | 1.78
CCCc1cc(C(=O)NC2CCCCNC2=O)[nH]n1 (stereo not given) | 0.828
Cc1nnc(CN(C)C2CCN(c3cccc(-c4cscn4)c3)CC2)o1 | -7.3
Cc1ccn(CC(=O)N2CC[C@@H](c3ccc4ccccc4c3)[C@H](O)C2)n1 | 5.02
N#Cc1ccccc1C(=O)NCCC1CN(Cc2ccco2)CCO1 (stereo not given) | -7.25
CCOc1ccnc(NCCc2nc(C)cc(=O)[nH]2)n1 | -6.73
Cc1cnc(NCC(C)(C)N2CCCCC2)nc1 | -2.69
O=C(C1CCC1)N1CCN(C(=O)c2cnccn2)[C@H]2CS(=O)(=O)C[C@H]21 | -10.8
CC(C)(C)c1ncc2c(n1)CN(C(=O)c1ccc(-c3nc[nH]n3)cc1)C2 | -16.8
Cc1ccc(OC2(C(=O)O)CCN(C(=O)c3nc(C)oc3C)CC2)cn1 | -9.41
CCC(NC(=O)C1CCN(S(C)(=O)=O)CC1)c1ccc(OC)c(C)c1 (stereo not given) | -10
N#Cc1cc2c(nc1O)CCCCC2 | -6.88
COCCN1CCC(NCc2ccc(Cl)cc2)C1 (stereo not given) | -5.56
NC(=O)C1CCN(C(=O)c2ccn(-c3cccc(F)c3)n2)C1 (stereo not given) | -3.05
COc1ccc(C(CNC(=O)NCc2csc(C)n2)N(C)C)cc1 (stereo not given) | -5.59
Cc1cc(C)c(CNC(=O)NCC2COCCO2)c(=O)[nH]1 (stereo not given) | -3.81
Cc1cnn(CCC(=O)N2CCN(c3nccs3)CC2)c1 | -8.03
c1ccc(Cc2nc(CN3CCCC3Cn3cncn3)cs2)cc1 (stereo not given) | -2.54
Cc1cc(C(=O)N2CCCC2c2c(C)nn(C)c2C)no1 (stereo not given) | -2.57
CCc1ocnc1C(=O)N1CCOC(c2nc(C)n[nH]2)C1 (stereo not given) | -12
CCN1CCC(NC(=O)CN2CC(n3nc(C)cc3C)C2)CC1 | -4.44

Compound | cytotoxicity at 10 µM [%]
CC(C)Cc1nc(CN2CCN(CC(O)c3ccccc3)CC2)no1 (stereo not given) | -14.4
CCc1n[nH]c(C2CN(C(=O)c3ccnc(C)n3)CCO2)n1 (stereo not given) | -7.06
Cc1nn(C)c(N(C)C)c1CNC(C)COc1ccccc1F (stereo not given) | -14.1
Cc1nn(C)c(C)c1C1CCCN1Cc1nc(N)c2ccccc2n1 (stereo not given) | -16
CC(C)(C)C(=O)NCCC(=O)NCCc1ccn(-c2ccccc2)n1 | -8.89
CCc1nc(C2CCCN(C(=O)c3ccc(Cl)cc3)C2)no1 (stereo not given) | 5.71
CCc1nc(CNCC2CCCN2c2cccnn2)no1 (stereo not given) | -12.6
O=C(COc1cccnc1)N1CCCC(n2cccn2)C1 (stereo not given) | -1.92
Cc1nc(C)n(C2CCCN(C(=O)c3nc(C)n4ccccc34)C2)n1 (stereo not given) | -10.9
CC(C)c1nc(CN2CCC(CO)CC2)cs1 | -20.1
O=C(Nc1cc(F)ccc1OCC1CCCO1)c1ccoc1 (stereo not given) | 4.43
COCCn1cc(C(=O)N2CCCC(n3cncn3)C2)ccc1=O (stereo not given) | -2.38
Cc1cc(CN(C)C(=O)NCC2CCS(=O)(=O)C2)no1 (stereo not given) | -0.874
O=C(NCCc1ccsc1)Nc1cccnc1N1CCCC1 | -6.78
CN1CCC/C1=N\S(=O)(=O)c1ccc(NC(=O)c2cccs2)cc1 | -3.34
CC(C)NC(=O)[C@H]1C[C@@H]2[C@@H](C1)OCCN2Cc1ccccn1 | 6.62
O=C(c1ccnnc1)N1CCN(Cc2ccncc2)c2ncccc2C1 | -0.201
Cc1ccnc(OC[C@@]23CCO[C@@H]2CCN(c2ncccn2)C3)n1 | 4.86
N#Cc1cccc(CN2CC[C@@H]3CO[C@@H](CN4CCCC4)[C@@H]3C2)c1 | -0.159
Cc1noc(C)c1CN1CCN(CCN(C)C)c2ncccc2C1 | 7.83
O=C([C@H]1C[C@@H]2CCN(c3cccc(F)c3)C[C@H]2O1)N1CCCCO1 | 1.67
O=C(c1ccco1)N1C[C@@H]2OCCN(CCN3CCCC3)[C@@H]2C1 | 1.54
COCCN1CCCC12CCN(c1ncccn1)CC2 | 11.4
CC(C)n1nc(Cn2cccc2)c2c1CN(C1CCOCC1)C2 | 7.55
CN(C)[C@@H]1CCN(C(=O)NC2CCCC2)[C@H]1Cc1ccncc1 | 5.83
Cc1cccc(-n2cc3nc(N4CCC(C)CC4)[nH]cc-3c2=O)c1 | 0.738
